Data: ChEMBL document CHEMBL2203191, “Synthesis and biological evaluation of new fluorine substituted derivatives as angiotensin II receptor antagonists with anti-hypertension and anti-tumor effects” (Bioorg Med Chem, 2012)
The source made the active and inactive calls. The calls are words filed in the database; no cut-off is given here.

Experiments:
Rattus norvegicus [1] = assay: Antihypertensive activity in SHR rat assessed as decrease in mean arterial pressure at 10 mg/kg, po; format: functional, Artery
Procedure, shortened: (§1)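 SHR (250-300 g) or renal hypertensive rats (SD rats, 250-350 g, left renal artery fully ligated under sodium pentobarbital 40 mg/kg; SBP above 160 mmHg selected), 10 per group. Dosed orally at 5 or 10 mg/kg as a suspension in 0.5% sodium carboxymethyl cellulose; vehicle-only negative control. Rats under pentobarbital (40 mg/kg ip) with right carotid cannulated to a pressure transducer; MAP recorded continuously for over 10 h and again at 24 h.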

LNCaP [2] = assay: Antitumor activity against human LNCAP cells xenografted in athymic nude mouse assessed as relative tumor volume at 10 mg/kg/day dosed on day 8 measured at 4 weeks post implantation by caliper measurement (reference value: 28.34 +/-2.05); format: functional
Rattus norvegicus [3] = assay: Antihypertensive activity in SHR rat assessed as decrease in mean arterial pressure at 10 mg/kg, po measured for 7 hrs after dosing; format: functional, organism-based; design: dose 10 mg/kg; conditions: Artery; procedure, shortened: as §1
Rattus norvegicus [4] = species: Rattus norvegicus; assay: (§2) Displacement of [125I]Angiotensin-2 from angiotensin AT1 receptor in Sprague-Dawley rat VSMC after 60 mins by gamma counting
Procedure, shortened: (§3)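 VSMCs from SD rat thoracic aorta, grown as explants in DMEM with 15% FBS; passages 3–7 used. Cells incubated with 0.1 nM [125I]Ang II and compound (1 × 10^-6 to 1 × 10^-12 M final) for 60 min at 37 °C. Nonspecific binding set with 1 µM Ang II. After PBS washes, cells lysed in 0.1 M NaOH and counted by gamma counter. IC50 obtained by regression of displacement curves; Ki = IC50/(1+[L]/Kd).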

[5] = as §2; procedure, shortened: as §3
LNCaP [6] = assay: Antitumor activity against human LNCAP cells xenografted in athymic nude mouse assessed as relative tumor volume at 5 mg/kg/day dosed on day 8 measured at 4 weeks post implantation by caliper measurement (reference value: 28.34 +/-2.05); format: functional
LNCaP [7] = assay: Antiproliferative activity against human LNCAP cells assessed as reduction in Ang-2-induced increase in cell viability at 10 uM after 24 to 96 hrs by MTT assay; format: functional, cell-based
Procedure, shortened: (§4)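 LNCaP cells (1 × 10^5 per well) grown overnight at 37 °C, 5% CO2, then exposed to compound at 10 µM, with or without Ang II (1 × 10^-7 M). Control got medium with 0.05% v/v DMSO. MTT (5 mg/mL stock) added after 24, 48, 72 or 96 h and incubated 4 h at 37 °C; formazan dissolved in DMSO and read at 570 nm.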

Rattus norvegicus [8] = assay: Antihypertensive activity in Sprague-Dawley rat renal hypertensive model assessed as decrease in mean arterial pressure at 10 mg/kg, po; format: functional, organism-based; design: dose 10 mg/kg; conditions: Artery; procedure, shortened: as §1
Rattus norvegicus [9] = assay: Antihypertensive activity in SHR rat assessed as decrease in mean arterial pressure at 5 mg/kg, po after 3 hrs; format: functional, Artery; procedure, shortened: as §1
Rattus norvegicus [10] = assay: Antihypertensive activity in SHR rat assessed as decrease in mean arterial pressure at 5 to 10 mg/kg, po measured for 8 hrs after dosing; format: functional, organism-based; conditions: Artery; procedure, shortened: as §1
Rattus norvegicus [11] = assay: Cardiotoxicity in SHR rat assessed as effect on heart rate at 10 mg/kg, po; format: toxicity, organism-based; design: dose 10 mg/kg, route oral; conditions: in vivo
Procedure, shortened: (§5)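 Heart rate taken in SHR (250-300 g, 10 per group) given 5 or 10 mg/kg orally as a suspension in 0.5% sodium carboxymethyl cellulose, alongside a vehicle control. Monitored under sodium pentobarbital anesthesia (40 mg/kg ip) through a carotid arterial catheter and pressure transducer, continuously for over 10 h and again at 24 h.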

Rattus norvegicus [12] = assay: Cardiotoxicity in SHR rat assessed as effect on heart rate at 5 mg/kg, po; format: toxicity, organism-based; design: dose 5 mg/kg, route oral; conditions: in vivo; procedure, shortened: as §5
Rattus norvegicus [13] = assay: Antihypertensive activity in SHR rat assessed as decrease in mean arterial pressure at 10 mg/kg, po after 3 hrs; format: functional, Artery; procedure, shortened: as §1
Rattus norvegicus [14] = assay: Antihypertensive activity in SHR rat assessed as mean arterial pressure at 5 to 10 mg/kg, po; format: functional, organism-based; conditions: Artery; procedure, shortened: as §1
Rattus norvegicus [15] = assay: Antihypertensive activity in SHR rat assessed as decrease in mean arterial pressure at 10 mg/kg, po measured for 9 hrs after dosing; format: functional, organism-based; design: dose 10 mg/kg; conditions: Artery; procedure, shortened: as §1
Rattus norvegicus [16] = assay: Antihypertensive activity in SHR rat assessed as decrease in mean arterial pressure at 5 mg/kg, po; format: functional, Artery; procedure, shortened: as §1
LNCaP [17] = assay: Cytotoxicity against human LNCAP cells assessed as cell viability at 10 uM after 24 to 96 hrs by MTT assay; format: cell-based; procedure, shortened: as §4
Rattus norvegicus [18] = assay: Antihypertensive activity in SHR rat assessed as decrease in mean arterial pressure at 5 to 10 mg/kg, po after 3 to 5 hrs; format: functional, organism-based; conditions: Artery; procedure, shortened: as §1
Rattus norvegicus [19] = assay: Antihypertensive activity in SHR rat assessed as decrease in mean arterial pressure at 10 mg/kg, po after 24 hrs; format: functional, organism-based; design: dose 10 mg/kg; conditions: Artery; procedure, shortened: as §1
Rattus norvegicus [20] = assay: Antihypertensive activity in Sprague-Dawley rat renal hypertensive model assessed as decrease in mean arterial pressure at 5 mg/kg, po; format: functional, organism-based; design: dose 5 mg/kg; conditions: Artery; procedure, shortened: as §1

Row | SMILES | inhibition (Rattus norvegicus [4]) | IC50 [5] [nM] | Ki [5] [nM] | Activity (Rattus norvegicus [1]) [mmHg] | Activity (Rattus norvegicus [8]) | Activity (Rattus norvegicus [11]) | Activity (Rattus norvegicus [12]) | Activity (Rattus norvegicus [14]) | other results
1 | CCCCc1nc(Cl)c(C(=O)O)n1Cc1ccc(-c2cc(F)c(F)cc2C(=O)O)cc1 | Dose-dependent effect | 13.5 | 9.11 | – | – | Non-toxic | Non-toxic | inactive | –
2 | CCCCc1nc(Cl)c(CO)n1Cc1ccc(-c2ccc(F)cc2C(=O)O)cc1 | Dose-dependent effect | 4.11 | 3.78 | 25 | Active | Non-toxic | Non-toxic | – | Activity (Rattus norvegicus [10]): Active; Activity (Rattus norvegicus [16]): 18 mmHg
3 | CCCCC1=NC2(CCCC2)C(=O)N1Cc1ccc(-c2ccc(F)cc2C(=O)O)cc1 | Dose-dependent effect | 9.98 | 6.75 | – | – | Non-toxic | Non-toxic | inactive | –
4 | CCCCc1nc(Cl)c(CO)n1Cc1ccc(-c2ccccc2-c2nn[nH]n2)cc1 [LOSARTAN] | – | – | – | – | – | Non-toxic | – | – | Activity (LNCaP [17]): Non-toxic

Now from value to molecule, other results behind:

Row | inhibition (Rattus norvegicus [4]) | IC50 [5] [nM] | Ki [5] [nM] | SMILES | Activity (Rattus norvegicus [1]) [mmHg] | Activity (Rattus norvegicus [8]) | Activity (Rattus norvegicus [11]) | Activity (Rattus norvegicus [12]) | Activity (Rattus norvegicus [14]) | other results
5 | Dose-dependent effect | 1.64 | 1.41 | CCCCc1nc(Cl)c(CO)n1Cc1ccc(-c2ccccc2-c2nnn[nH]2)cc1 [LOSARTAN] | 27 | Active | – | – | – | Ratio (LNCaP [2]): 15.75; Activity (Rattus norvegicus [3]): Active; Ratio (LNCaP [6]): 21.44; Activity (LNCaP [7]): Active
6 | Dose-dependent effect | 13.6 | 9.17 | CCCCc1nc(Cl)c(C(=O)O)n1Cc1ccc(-c2cc(F)ccc2C(=O)O)cc1 | – | Active | Non-toxic | Non-toxic | – | Activity (Rattus norvegicus [9]): 23 mmHg; Activity (Rattus norvegicus [10]): Active; Activity (Rattus norvegicus [13]): 32 mmHg
7 | Dose-dependent effect | 3.11 | 2.75 | CCCCC1=NC2(CCCC2)C(=O)N1Cc1ccc(-c2ccccc2-c2nnn[nH]2)cc1 [IRBESARTAN] | – | – | – | – | – | –
8 | Dose-dependent effect | 2.64 | 2.08 | CCCCC(=O)N(Cc1ccc(-c2ccccc2-c2nnn[nH]2)cc1)[C@H](C(=O)O)C(C)C [VALSARTAN] | 28 | Active | Non-toxic | – | – | Activity (Rattus norvegicus [15]): Active
9 | Dose-dependent effect | 26.1 | 17.6 | CCCCc1nc(Cl)c(C(=O)O)n1Cc1ccc(-c2ccc(F)cc2C(=O)O)cc1 | – | – | Non-toxic | Non-toxic | inactive | –
10 | Dose-dependent effect | 0.584 | 0.42 | CCCC(=O)N(Cc1ccc(-c2ccc(F)cc2C(=O)O)cc1)[C@H](C(=O)O)C(C)C | 42 | Active | Non-toxic | Non-toxic | – | Activity (LNCaP [17]): Non-toxic; Activity (Rattus norvegicus [18]): Active; Ratio (LNCaP [2]): 12.39; Activity (Rattus norvegicus [19]): Active; Activity (Rattus norvegicus [20]): Active; Activity (Rattus norvegicus [16]): 27 mmHg; Ratio (LNCaP [6]): 17.44; Activity (LNCaP [7]): Active
